Source: PubChem
An excerpt weighted towards active compounds, which were near 1.8% of everything screened.
M5 antag – human M5 muscarinic receptor antagonists, primary screen, CHO cells, Fluo-8 calcium fluorescence. Muscarinic acetylcholine receptor M5 (Homo sapiens), P08912. CHO-hM5 cells, ACh EC80. inhibition, % at 3 µM. actives 0.59% (n = 360,000). AID 624040, 2012;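 active = inhibition above a per-plate cutoff, the mean of that plate's test compounds plus 3 SD, cut at about 27% in these data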
Target sequence (P08912 whole entry, looked up): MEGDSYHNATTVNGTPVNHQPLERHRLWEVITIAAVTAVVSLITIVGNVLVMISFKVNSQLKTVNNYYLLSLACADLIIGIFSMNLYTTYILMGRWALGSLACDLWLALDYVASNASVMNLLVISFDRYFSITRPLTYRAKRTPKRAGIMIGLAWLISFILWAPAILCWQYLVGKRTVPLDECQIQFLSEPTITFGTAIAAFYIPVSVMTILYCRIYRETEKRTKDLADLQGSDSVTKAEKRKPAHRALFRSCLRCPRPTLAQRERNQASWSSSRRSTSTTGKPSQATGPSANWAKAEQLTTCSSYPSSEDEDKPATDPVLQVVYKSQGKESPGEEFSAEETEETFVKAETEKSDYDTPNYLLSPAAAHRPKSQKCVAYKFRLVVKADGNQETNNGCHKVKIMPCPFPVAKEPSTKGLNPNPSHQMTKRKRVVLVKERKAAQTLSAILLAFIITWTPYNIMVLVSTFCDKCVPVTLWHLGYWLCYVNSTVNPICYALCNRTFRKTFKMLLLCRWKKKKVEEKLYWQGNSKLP
M5 PAM – human M5 muscarinic receptor positive allosteric modulators, primary screen, CHO-K1 cells, Fluo-8 calcium fluorescence; activation, % at 3 µM; Muscarinic acetylcholine receptor M5 (Homo sapiens), P08912; CHO-K1 hM5, ACh EC20 PAM; 0% = ACh EC20, 100% = ACh EC100; actives 0.3% (n = 360,000);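 active = activation above the run cutoff, the mean activation of all test compounds plus 3 SD, cut at about 18% in these data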
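system = human M5 receptor in CHO-K1 cells | compound = one concentration, 3 µM final (nominal) | schedule = Post-acetylcholine fluorescence recording 140 s | signal = Fluo-8 calcium dye fluorescence, kinetic read | benchmarks = low control EC20 acetylcholine (0%), high control EC100 acetylcholine (100%) | repeats = singlicate, one well per test compound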
CHRM5 agonist – human M5 muscarinic receptor agonists, primary screen, CHO-K1 cells, Fluo-8 calcium fluorescence | Muscarinic acetylcholine receptor M5 (Homo sapiens), P08912 | CHO-K1 hM5 cells; 0% DMSO wells, 100% maximal acetylcholine response | activation, % at 3 µM | actives 0.19% (n = 360,000) | AID 624037, 2012;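 active = activation above the run's mean over test compounds plus 3 SD, cut at about 23% in these data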;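 note: signal is peak over basal fluorescence ratio across the kinetic read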
CHRM4 antagonist – human M4 muscarinic receptor antagonists, primary screen, CHO cells, Fluo-8 calcium fluorescence | Muscarinic acetylcholine receptor M4 (Homo sapiens), P08173 | CHO-hM4 cells, ACh EC80 | inhibition, % at 3 µM | actives 0.73% (n = 360,000);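 active = inhibition above its plate's cutoff, the mean inhibition of sample wells plus 3 SD, cut at about 27% in these data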
M4 PAM – human M4 muscarinic receptor positive allosteric modulators, primary screen, CHO-K1 cells, Fluo-8 calcium fluorescence; Muscarinic acetylcholine receptor M4 (Homo sapiens), P08173; CHO-K1 hM4/Gqi5, ACh EC20; 0% = ACh EC20, 100% = maximal ACh; activation, % at 3 µM; actives 0.4% (n = 360,000); AID 624126, 2012;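 active = activation above its plate's cutoff, the mean activation of sample wells plus 3 SD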
M4 ag – human M4 muscarinic receptor agonists, primary screen, CHO-K1 cells, Fluo-8 calcium fluorescence | AID 624127, 2012 | activation, % at 3 µM | actives 0.14% (n = 360,000) | Muscarinic acetylcholine receptor M4 (Homo sapiens), P08173 | CHO-K1 hM4/Gqi5; vehicle 0%, full acetylcholine response 100%;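 active = activation above the run mean over all test wells plus 3 SD, cut at about 32% in these data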;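 note: peak over basal fluorescence ratio per well then scaled between controls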
Large screens that a line does not name were inactive.

CCOc1ccccc1NC(=O)Nc1ccc2c(c1)CCC2	M4 PAM 20
CN1CCN(S(=O)(=O)c2ccc(NC(=O)c3ccccc3Cl)cc2)CC1	none
Cc1cc(C)n(S(=O)(=O)c2ccc(F)cc2)n1	none
O=C(NCCC(=O)N1CCN(c2ccccn2)CC1)c1ccc(Br)cc1	none
CN(C)c1ccc(-c2csc(C(O)c3ccc(F)cc3)n2)cc1 (stereo not given)	CHRM5 agonist 30, M4 ag 60
CCCCN(C)c1c(C)nc2ccc(C(=O)NCCOc3ccc(OC)cc3)cn12	M5 antag 29
CN1C(=O)/C(=C/c2ccc(OCc3ccc(F)cc3)cc2)N(C)C1=S	none
OC(c1ccccc1)(C1CCCCC1)C(CN1CCOCC1)c1ccccc1 (stereo not given)	none
O=C(COc1ccc(CNC[C@H]2O[C@@H](n3ccc(=O)[nH]c3=O)[C@H](O)[C@@H]2O)cc1)Nc1ccccn1	none
COc1cc(C(CCN2CCCC(C)C2)c2c(OC)cc(OC)c3c2OC(=O)CC3c2ccc(N(C)C)cc2)cc(OC)c1OC (stereo not given)	M5 PAM 22
Cc1ccc(S(=O)(=O)N2CCCCC2)cc1C(=O)N1CCCCCC1	none
NS(=O)(=O)c1ccc(S(=O)(=O)NCCc2ccccc2)cc1	none
CCc1c(-c2cccc(Br)c2)ncn1Cc1cccc(-c2ccccc2)c1	none
COc1ccc(-n2nc(C(=O)NCC(=O)NCCCN3CCC(C)CC3)c3ccccc3c2=O)cc1Cl	none
COc1ccc2noc3c2c1C(=O)c1ccccc1-3	M5 antag 28, CHRM5 agonist 51, CHRM4 antagonist 36, M4 ag 59
Cc1ccc2nc(CCc3nc4ccc(C)cc4[nH]3)[nH]c2c1	M4 PAM 14
O=S1(=O)C=C[C@@H](COCc2ccccc2)N1Cc1ccc(Br)cc1	none
O=C(N/N=C\c1ccc(Sc2ccccn2)o1)c1cccc(Br)c1	none
Cc1ccc(NC(=O)CNc2ccc(Cl)c(Cl)c2)cc1S(=O)(=O)N(C)C	CHRM4 antagonist 33
COc1ccc(C(=O)C=Cc2ccc3c(c2)OCO3)cc1OC	none
COc1ccc(S(=O)(=O)Nc2ccc(-c3ccc4nncn4n3)cc2)c(OC)c1	none
COc1ccc(CN2CCN(Cc3cccc(Oc4ccccc4)c3)CC2)c(OC)c1OC	M5 antag 35
Cc1ccc(CNC(=O)CSc2nnc(CNC(=O)c3ccccc3)o2)cc1	M4 PAM 23
COc1ccccc1/C=C/C(=O)OCCN1C(=O)c2ccccc2C1=O	CHRM4 antagonist 78.8
COc1ccc(C2NCCc3c2[nH]c2ccccc32)cc1CSc1nc2ccccc2s1 (stereo not given)	CHRM4 antagonist 32
C=CCSC1=C(C#N)C(c2ccccc2Cl)C(C(=O)c2cccs2)C(O)(C(F)(F)F)N1 (stereo not given)	M5 antag 27
COc1ccc2sc(C)nc2c1NC(C)=O	none
NCC(c1ccc(Cl)cc1Cl)c1c[nH]c2ccccc12 (stereo not given)	M4 ag 35
CC(C)CCNC(=O)NC(=O)COc1ncnc2sccc12	none
Cc1cc(S(=O)(=O)N2CCOCC2)ccc1OCC(=O)NCCN1CCOCC1	none
CCc1ccccc1NC(=O)c1ccc(CN2CCC(Cc3ccccc3)CC2)cc1	CHRM4 antagonist 36
Cc1ccc(Cl)cc1-c1cc(C(=O)NCc2ccc(C(F)(F)F)cc2)[nH]n1	none
COc1cccc(C(c2nnnn2-c2c(C)cccc2C)N2CCN(C/C=C/c3ccccc3)CC2)c1OC (stereo not given)	none
CC(=O)c1ccc(N2CCN(CC(O)COC(c3ccccc3)c3ccccc3C)CC2)cc1 (stereo not given)	M5 antag 32, CHRM4 antagonist 81
Cc1cc(C(=O)NCCc2ccc(S(N)(=O)=O)cc2)no1	M5 PAM 18
C[C@@H](CO)NC(=O)[C@H]1O[C@@H](n2cnc3c(N)ncnc32)[C@H](O)[C@@H]1O	none
CCOC(=O)[C@]12CCCC=C1N(Cc1cccc3ccccc13)C(=O)[C@H](CC(=O)N1CCSCC1)C2	none
COc1ccc(C2/C(=C(/O)c3ccc4c(c3)CC(C)O4)C(=O)C(=O)N2CCCN2CCOCC2)cc1 (stereo not given)	M5 PAM 20
O=C(COC(=O)C1(c2ccccc2)CC1)NNC(=O)c1ccccc1F	none
CC1(C)COC(Cc2ccccc2)=N1	none
Cc1ccc(Nc2nc(N)nc(CSC(=S)N3CCOCC3)n2)cc1	none
Nc1ccc2nc(SCC(=O)Nc3ccc(N4CCOCC4)c(Cl)c3)sc2c1	M5 antag 27
Cc1ccc2nc(SCC(=O)NCCCN3CCCC3=O)[nH]c2c1	none
O=C1c2ccccc2-c2onc3ccc(NCc4ccco4)c1c23	none
Cc1onc(-c2ccccc2)c1C(=O)NNC(=S)NC(=O)c1ccc2c(c1)OCO2	M4 ag 70
Cc1cccn2cc(CNS(=O)(=O)c3ccc4ccccc4c3)nc12	none
COc1ccc(C(=O)OCC[N+]2(C)CCOCC2)cc1	none
O=C(Nc1ccc2nc(-c3cccs3)[nH]c2c1)c1cccs1	none
O=C(c1ccncc1)c1ccc(Br)cc1	M4 PAM 35
Nc1nnn(CC(=O)N/N=C/c2cccc3ccccc23)n1	M5 PAM 18.1
